Experimental data as given in ChEMBL document CHEMBL3046830, “Isolation and identification of secondary metabolites of Clitocybe nuda responsible for inhibition of zoospore germination of Phytophthora capsici” (2012).
Calls of active or inactive are those of the source. The rule behind the calls is not given here.

Columns and labels:
Assay type in all cases: functional
Phytophthora capsici [1] = test: Antimicrobial activity against Phytophthora capsici PCM81 assessed as zoospore germination at 500 ppm at 24 degC for 8 hr
How it was run: (§1)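 P. capsici PCM81 sporangia grown 5 days on 10% V8 agar at 24 °C under a 12 h light–dark cycle. Zoospores released in sterile water for 1 day at 24 °C, then chilled at 4 °C for 1 h. The suspension is mixed 1:1 with the sample in a cavity slide and kept moist; a distilled-water mix is the control. Germination is scored after 8 h at 24 °C, counting 100 spores × 4 replicates, with the experiment run twice and analysed by Duncan's test.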

Phytophthora capsici [2] = test: Antimicrobial activity against Phytophthora capsici PCM81 assessed as inhibition of zoospore germination at 500 mg/L at 24 degC for 8 hr; details: for inhibition at 500 µg/mL: PCM81, 8 h; how it was run: as §1
Phytophthora capsici [3] = test: Antimicrobial activity against Phytophthora capsici PCM81 assessed as zoospore germination at 1000 ppm at 24 degC for 8 hr; how it was run: as §1
Phytophthora capsici [4] = test: Antimicrobial activity against Phytophthora capsici PCM81 assessed as zoospore germination at 100 ppm at 24 degC for 8 hr; how it was run: as §1

Structure (SMILES) | Activity (Phytophthora capsici [1]) [%] | inhibition (Phytophthora capsici [2]) | Activity (Phytophthora capsici [3]) [%] | Activity (Phytophthora capsici [4]) [%] | inhibition at 500 µg/mL (Phytophthora capsici [2]) [%]
O=Cc1c[nH]c2ccccc12 [3-FORMYLINDOLE] | 0 | Active | 0 | 57 | 
O=CC1=CC=C(O)OC1 | 14.5 |  | 0 | 77 | 86
COCC1=C(C)C(=O)C=C(OC)C1=O | 3 |  | 0 | 65 | 97
